Experimental data reported in ChEMBL document CHEMBL1141159, “Design, synthesis, and antiviral activity of 2'-deoxy-2'-fluoro-2'-C-methylcytidine, a potent inhibitor of hepatitis C virus replication” (2005).

What was measured:
Type in all cases: functional
[1] = Cytotoxic concentration against bovine viral diarrhea virus (BVDV) in MDBK cells; settings: Bos taurus
Method in brief: (§1)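 Cytotoxicity (CC50) read by MTS colorimetric cell-proliferation assay after 4 days of compound exposure.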

Huh-7 [2] = assay: Cytotoxic concentration against HCV replication RNA levels in Huh7 cells determined by HCV replicon assay; settings: Homo sapiens; method in brief: as §1
[3] = Effective concentration required to reduce cytopathic effects caused by bovine viral diarrhea virus (BVDV) in MDBK cells by 90%; settings: Bos taurus
Huh-7 [4] = assay: Effective concentration required to reduce HCV replication RNA levels in Huh7 cells by 90% determined by HCV replicon assay; settings: Homo sapiens
Method in brief: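 Subgenomic HCV replicon cells were treated with compound, and HCV RNA was quantified by real-time quantitative RT-PCR to derive the concentration giving 90% reduction.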

Compound | CC50 [1] [µM] | CC50 (Huh-7 [2]) [µM] | EC90 [3] [µM] | EC90 (Huh-7 [4]) [µM]
C[C@@]1(F)[C@H](O)[C@@H](CO)O[C@H]1n1ccc(N)nc1=O | > 100 | > 100 | > 100 | 5.4
C[C@@]1(O)[C@H](O)[C@@H](CO)O[C@H]1n1ccc(N)nc1=O | > 100 | > 100 | 2.3 | 19
Nc1ccn([C@@H]2O[C@H](CO)[C@@H](O)[C@@H]2F)c(=O)n1 | > 100 | > 100 | > 100 | 6.5
C[C@@]1(F)[C@H](O)[C@@H](CO)O[C@H]1n1ccc(=O)[nH]c1=O | > 100 | > 100 | > 100 | > 100
